# Test results reported in ChEMBL document CHEMBL1122058, “Agents for the treatment of brain injury. 1. (Aryloxy)alkanoic acids” (J Med Chem, 1982).
# Calls of active or inactive are those of the source. No cut-off for these calls is given here.
# Assays:
# [1] = Dissociation constant (pKa) (determined in 30% EtOH); format: physicochemical
# [2] = Distribution coefficient (D %) between octanol and buffer of pH 7.4; format: physicochemical; settings: octanol/water
# [3] = species: Felis catus; experiment: In vitro inhibition of HCO3- stimulated swelling in cat cerebrocortical tissue slice; format: functional; settings: read-out: I 50
# How it was run: (§1)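 Cat cerebral cortex slices (~150 mg, 0.5 mm) incubated aerobically 60 min at 37 °C in K+-rich (27 mM) Hepes-buffered saline-glucose with test compound as Na salt. HCO3- (NaHCO3 or TEAB) added from sidearm at 20 min to 10 mM final; HCO3- flasks gassed with 2.5% CO2/97.5% O2. Swelling by reweighing; Na+/K+ by flame photometry, Cl- by amperometric titration. Units: per g initial fresh weight; means ± SE, Student's t test.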
# [4] = species: Rattus norvegicus; experiment: Relative salidiuretic efficacy was scored in Rat; weak; format: functional, organism-based; settings: Urine
# [5] = species: Felis catus; experiment: In vitro inhibition of tissue swelling of Cerebrocortical slices from cat with addition of Sodium Bicarbonate (NaHCO3).; format: functional; how it was run: as §1
# [6] = species: Felis catus; experiment: Evaluated for Sodium ion content of Cerebrocortical slices in cat with out additions; format: functional; how it was run: as §1
# [7] = species: Felis catus; experiment: Evaluated for Sodium ion content of Cerebrocortical slices in cat with out additions
# [8] = species: Rattus norvegicus; experiment: Relative salidiuretic efficacy was scored in Rat; moderate; format: functional, organism-based; settings: Urine
# [9] = species: Felis catus; experiment: (§2) Evaluated for chloride ion content of Cerebrocortical slices in cat with out additions; format: functional; how it was run: as §1
# [10] = species: Felis catus; experiment: (§3) Evaluated for Potassium ion content of Cerebrocortical slices in cat with out additions; format: functional; how it was run: as §1
# [11] = species: Felis catus; experiment: Evaluated for Potassium ion content of Cerebrocortical slices in cat with addition of Sodium Bicarbonate (NaHCO3).; format: functional; how it was run: as §1
# [12] = Compound was tested for bicarbonate stimulated swelling of Cerebrocortical slices from cat with addition of Triethylammonium Bicarbonate (TEAB) (in vitro); format: functional; how it was run: as §1
# [13] = species: Felis catus; experiment: In vitro inhibition of tissue swelling of Cerebrocortical slices from cat with out additions; format: functional; how it was run: as §1
# [14] = species: Felis catus; experiment: as §3; format: functional; how it was run: as §1; remark: listed apart in the source
# [15] = system: Felis catus; experiment: Mortality of animals recorded as the number of animals dead out of the total animals (42) taken for the study at dose 1 mg/kg; format: functional
# How it was run: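 Adult conditioned cats (2.5–4 kg) under iv methohexital (13.25 mg/kg, plus 2.75 mg/kg if needed) received machine-induced acceleration/deceleration head injury. Forty min later they were paralysed with gallamine and ventilated with 6% O2/94% N2 for 60 min (arterial pO2 23 ± 1 torr). Drug was given iv 20 min post-injury, before hypoxemia. Mortality was scored as dead/total, chi-square tested.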
# [16] = species: Felis catus; experiment: Evaluated for Sodium ion content of Cerebrocortical slices in cat with addition of Sodium Bicarbonate (NaHCO3).; format: functional; how it was run: as §1
# [17] = species: Pan troglodytes; experiment: Relative salidiuretic efficacy was scored in chimpanzee; moderate; format: functional, organism-based; settings: Urine
# [18] = Compound was tested for bicarbonate stimulated swelling of Cerebrocortical slices from cat with addition of Sodium Bicarbonate (NaHCO3) (in vitro); how it was run: as §1
# [19] = species: Canis familiaris; experiment: Relative salidiuretic efficacy was scored in dog; moderate; format: functional, organism-based; settings: Canis lupus familiaris; Urine
# [20] = species: Felis catus; experiment: In vitro inhibition of tissue swelling of Cerebrocortical slices from cat with addition of Triethylammonium Bicarbonate (TEAB).; format: functional; how it was run: as §1
# [21] = species: Felis catus; experiment: Evaluated for chloride ion content of Cerebrocortical slices in cat with addition of Sodium Bicarbonate (NaHCO3).; format: functional; how it was run: as §1
# [22] = species: Felis catus; experiment: Evaluated for Potassium ion content of Cerebrocortical slices in cat with addition of Triethylammonium Bicarbonate (TEAB).; format: functional; how it was run: as §1
# [23] = species: Felis catus; experiment: as §2; format: functional; how it was run: as §1; remark: listed apart in the source
# [24] = species: Felis catus; experiment: Evaluated for chloride ion content of Cerebrocortical slices in cat with addition of Triethylammonium Bicarbonate (TEAB).; format: functional; how it was run: as §1
# [25] = species: Felis catus; experiment: Evaluated for Sodium ion content of Cerebrocortical slices in cat with addition of Triethylammonium Bicarbonate (TEAB).; format: functional; how it was run: as §1
# [26] = species: Felis catus; experiment: In vitro inhibition of tissue swelling of Cerebrocortical slices from cat with out additions
# [27] = species: Homo sapiens; experiment: Relative salidiuretic efficacy was scored in human; moderate; format: functional, organism-based; settings: Urine
# [28] = species: Rattus norvegicus; experiment: Relative salidiuretic efficacy was scored in Rat; inactive; format: functional, organism-based; settings: Urine
# [29] = species: Pan troglodytes; experiment: Relative salidiuretic efficacy was scored in chipanze; weak; format: functional, organism-based; settings: Urine
# [30] = species: Canis familiaris; experiment: Relative salidiuretic efficacy was scored in dog; Marginal; format: functional, organism-based; settings: Canis lupus familiaris; Urine
# [31] = species: Canis familiaris; experiment: Relative salidiuretic efficacy was scored in dog; inactive; format: functional, organism-based; settings: Canis lupus familiaris; Urine
# [32] = species: Rattus norvegicus; experiment: Relative salidiuretic efficacy was scored in Rat; Marginal; format: functional, organism-based; settings: Urine
# [33] = species: Felis catus; experiment: In vitro inhibition of HCO3- stimulated swelling in cat cerebrocortical tissue slice; At no concentration was swelling inhibited 100%; format: functional; settings: read-out: I 50; how it was run: as §1
# [34] = species: Canis familiaris; experiment: Relative salidiuretic efficacy was scored in dog; weak; format: functional, organism-based; settings: Canis lupus familiaris; Urine
# [35] = species: Pan troglodytes; experiment: Relative salidiuretic efficacy was scored in chimpanzee; weak; format: functional, organism-based; settings: Urine
structure (smiles),measurement,setting,value
CCCCC1(C2CCCC2)Cc2cc(OCC(=O)O)c(Cl)c(Cl)c2C1=O (racemic),pKa,[1],3.9
same,Distribution,[2],99%
same,IC50,[3],3 nM
same,Relative salidiuretic activity,[4],weak
CC1(C2CCCC2)Cc2cc(OCC(=O)O)c(Cl)c(Cl)c2C1=O (racemic),Tissue swelling,[5],268 µL/g
same,pKa,[1],3.9
same,Activity,[6],101.6 µM/g
same,Activity,[7],100.4 µM/g
same,Relative salidiuretic activity,[8],marked
same,Activity,[9],90.2 µM/g
same,Distribution,[2],90%
same,Activity,[10],94.4 µM/g
same,Activity,[11],97.1 µM/g
same,Activity,[12],100
same,Tissue swelling,[13],179 µL/g
same,Activity,[14],93.5 µM/g
same,Mortality,[15],11
same,Activity,[16],116.3 µM/g
same,Relative salidiuretic activity,[17],marked
same,Activity,[18],100
same,Relative salidiuretic activity,[19],marked
same,Tissue swelling,[20],293 µL/g
same,Activity,[21],98.2 µM/g
same,Activity,[22],91.4 µM/g
same,Activity,[23],89.9 µM/g
same,Activity,[24],104.8 µM/g
same,Activity,[25],118.8 µM/g
same,IC50,[3],200 nM
same,Tissue swelling,[26],170 µL/g
same,Relative salidiuretic activity,[27],marked
CCCC[C@]1(C2CCCC2)Cc2cc(OCC(=O)O)c(Cl)c(Cl)c2C1=O,pKa,[1],3.9
same,Distribution,[2],99%
same,IC50,[3],0.3 nM
same,Relative salidiuretic activity,[4],weak
CCCCC1(C2CCCC2)Cc2cc(OCCCC(=O)O)c(Cl)c(Cl)c2C1=O (racemic),pKa,[1],4.4
same,Distribution,[2],99.8%
same,Relative salidiuretic activity,[28],inactive
same,IC50,[3],4 nM
O=C(O)COc1cc2c(c(Cl)c1Cl)C(=O)C(CC1CCCC1)C2 (racemic),pKa,[1],3.8
same,Relative salidiuretic activity,[29],Marginal
same,Distribution,[2],97%
same,Relative salidiuretic activity,[30],Marginal
same,IC50,[3],10 nM
same,Relative salidiuretic activity,[4],Marginal
CC1(c2ccccc2)Cc2cc(OCCCC(=O)O)c(Cl)c(Cl)c2C1=O (racemic),pKa,[1],6.4
same,Distribution,[2],99%
same,Relative salidiuretic activity,[31],inactive
CC1(Cc2ccccc2)Cc2cc(OCCCC(=O)O)c(Cl)c(Cl)c2C1=O (racemic),pKa,[1],6.3
same,Distribution,[2],99.5%
same,IC50,[3],> 100000 nM
CCCC1(C2CCCC2)Cc2cc(OCCCC(=O)O)c(Cl)c(Cl)c2C1=O (racemic),pKa,[1],4.1
same,Distribution,[2],99.6%
same,Relative salidiuretic activity,[32],Marginal
same,IC50,[33],8 nM
CCC1(C2CCCC2)Cc2cc(OCCCC(=O)O)c(Cl)c(Cl)c2C1=O (racemic),pKa,[1],3.8
same,Distribution,[2],98.7%
same,Relative salidiuretic activity,[32],Marginal
same,IC50,[3],> 10 nM
CCCC[C@@]1(C2CCCC2)Cc2cc(OCC(=O)O)c(Cl)c(Cl)c2C1=O,pKa,[1],3.9
same,Distribution,[2],99%
same,IC50,[3],50000 nM
same,Relative salidiuretic activity,[4],weak
CC1(C2CCCC2)Cc2cc(OC/C=C/CC(=O)O)c(Cl)c(Cl)c2C1=O (racemic),pKa,[1],5.1
same,Distribution,[2],98%
same,IC50,[3],> 40000 nM
CCC(C)C(=O)c1ccc(OCC(=O)O)c(Cl)c1Cl (centres undefined),pKa,[1],3.5
same,Distribution,[2],96%
same,Relative salidiuretic activity,[34],weak
same,Relative salidiuretic activity,[35],weak
same,Relative salidiuretic activity,[28],inactive
same,IC50,[3],500 nM
CCCC[C@@]1(C2CCCC2)Cc2cc(OCCCC(=O)O)c(Cl)c(Cl)c2C1=O,pKa,[1],4.4
same,Distribution,[2],99.9%
same,Relative salidiuretic activity,[28],inactive
